The results in this text go back to ChEMBL document CHEMBL2034893, “Selective inhibition of human type-5 17β-hydroxysteroid dehydrogenase (AKR1C3) by baccharin, a component of Brazilian propolis” (J Nat Prod, 2012).

The Ki is a measure of affinity in units of concentration, obtained from inhibition or displacement. One may read the inhibition as the relative decrease from the control value, in per cent. As a reminder, the IC50 is the concentration that inhibits the measured activity by half.

Structures are written as SMILES. Activity calls are given as the source filed them. No cut-off for these calls is given here.

For test [1], the system named is PC-3. Nature of the test: Growth inhibition of human PC3 cells overexpressing AKR1C3 at 50 uM after 72 hrs by MTT assay relative to untreated control. It is filed as functional. The conditions noted are these: PC-3, 72 h, read-out: GI. On the technique in general: Tetrazolium dyes change colour on reduction, which living cells bring about.
For test [2], the system named is PC-3. Nature of the test: Growth inhibition of human PC3 cells at 50 uM after 72 hrs by MTT assay relative to untreated control. The conditions noted are these: PC-3, 72 h, read-out: GI. It is filed as functional.
For test [3], the target named is T1, Aldo-keto reductase family 1 member C3 (Homo sapiens, UniProt P42330). Kind of test: Inhibition of human AKR1C3 using S-(+)-1,2,3,4-tetrahydro-1-naphthol as substrate. An outline of the steps:
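Recombinant human AKR1C3, purified to homogeneity. NADP+-linked S-tetralol oxidation at 25 °C in 0.1 M potassium phosphate pH 7.4 with 0.25 mM NADP+ and 1 mM S-tetralol. Rate followed by NADPH fluorescence (excitation 340 nm, emission 455 nm). IC50 given as mean ± SD of at least three determinations.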

For test [4], the target named is T1, Aldo-keto reductase family 1 member C3. Nature of the test: Inhibition of human recombinant AKR1C3 expressed in Escherichia coli JM109 cells using S-tetralol as substrate at 100 uM by fluorometry.
Test [5] shares this target. Nature of the test: Noncompetitive inhibition of human recombinant AKR1C3 expressed in Escherichia coli JM109 cells using S-tetralol as substrate by fluorometry in presence of NADP+.
Test [6] shares this target. Kind of test: Competitive inhibition of human recombinant AKR1C3 expressed in Escherichia coli JM109 cells using S-tetralol as substrate by fluorometry. An outline of the steps: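 Recombinant enzymes (wild-type or mutant) were expressed in E. coli JM109 and purified to homogeneity. Activity was NADP+-linked S-tetralol oxidation at 25 °C in 0.1 M potassium phosphate, pH 7.4, with saturating 0.25 mM NADP+ and five S-tetralol levels (0.33−2 mM). NADPH fluorescence was read at ex 340/em 455 nm. Ki is the mean ± SD of at least three determinations.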

The target is the same in test [7]. Kind of test: Inhibition of human recombinant AKR1C3 expressed in Escherichia coli JM109 cells using S-tetralol as substrate by fluorometry.
In test [8] the target is Aldo-keto reductase family 1 member C4 (Homo sapiens, UniProt P17516). Nature of the test: Inhibition of human recombinant GST-tagged AKR1C4 expressed in Escherichia coli using S-tetralol as substrate by fluorometry. An outline of the steps: (§1)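 Purified recombinant enzyme was assayed at 25 °C in 0.1 M potassium phosphate, pH 7.4, with 0.25 mM NADP+ and S-tetralol (0.1 mM for AKR1C1, 1 mM for AKR1C4). The rate of NADPH fluorescence increase was read at ex 340/em 455 nm. IC50 is the mean ± SD of at least three determinations.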
Sequence of Aldo-keto reductase family 1 member C4 (P17516 whole entry): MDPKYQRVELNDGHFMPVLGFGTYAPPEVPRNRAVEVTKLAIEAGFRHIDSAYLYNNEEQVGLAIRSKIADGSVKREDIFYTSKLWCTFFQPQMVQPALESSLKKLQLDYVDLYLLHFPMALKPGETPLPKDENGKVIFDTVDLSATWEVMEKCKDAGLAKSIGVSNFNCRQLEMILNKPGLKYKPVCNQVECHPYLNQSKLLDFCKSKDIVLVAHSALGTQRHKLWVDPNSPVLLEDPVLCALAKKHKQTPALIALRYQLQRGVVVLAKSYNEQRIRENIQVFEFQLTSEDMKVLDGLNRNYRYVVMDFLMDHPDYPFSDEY

Test [9] concerns the target T2, Aldo-keto reductase family 1 member C1 (Homo sapiens, UniProt Q04828). Kind of test: Inhibition of human recombinant GST-tagged AKR1C1 expressed in Escherichia coli using S-tetralol as substrate by fluorometry. In a few lines: as §1
The target in test [10] is Aldo-keto reductase family 1 member C2 (Homo sapiens, UniProt P52895). Nature of the test: Inhibition of human recombinant AKR1C2 expressed in Escherichia coli using S-tetralol as substrate by fluorometry.
Sequence of Aldo-keto reductase family 1 member C2 (P52895 whole entry): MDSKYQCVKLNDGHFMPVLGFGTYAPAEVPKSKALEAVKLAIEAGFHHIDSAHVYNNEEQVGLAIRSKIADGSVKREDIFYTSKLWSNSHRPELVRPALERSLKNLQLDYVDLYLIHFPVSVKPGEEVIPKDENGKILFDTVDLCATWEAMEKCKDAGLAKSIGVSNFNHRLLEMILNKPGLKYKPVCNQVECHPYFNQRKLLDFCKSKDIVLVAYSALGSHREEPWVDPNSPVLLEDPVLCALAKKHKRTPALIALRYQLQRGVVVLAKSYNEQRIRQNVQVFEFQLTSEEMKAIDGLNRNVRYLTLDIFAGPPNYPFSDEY
In test [11] the target is T2, Aldo-keto reductase family 1 member C1. Kind of test: Inhibition of AKR1C1-mediated progesterone reduction in human A549 cells at 0.2 to 5 uM incubated for 2 hrs prior to substrate addition measured after 6 hrs by LC/MS analysis. The test is classed as cell-based. An outline of the steps: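 A549 cells were grown in DMEM with 10% FBS at 37 °C under 5% CO2. They were pretreated 2 h with inhibitor in serum-free medium, then given 30 μM progesterone for 6 h. Medium steroids were extracted twice with ethyl acetate. Progesterone and 20α-hydroxyprogesterone were quantified by LC/MS (chiral column, total-ion monitoring). Percent inhibition of reduction is the mean of two independent experiments.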

T1 sequence (P42330 whole entry): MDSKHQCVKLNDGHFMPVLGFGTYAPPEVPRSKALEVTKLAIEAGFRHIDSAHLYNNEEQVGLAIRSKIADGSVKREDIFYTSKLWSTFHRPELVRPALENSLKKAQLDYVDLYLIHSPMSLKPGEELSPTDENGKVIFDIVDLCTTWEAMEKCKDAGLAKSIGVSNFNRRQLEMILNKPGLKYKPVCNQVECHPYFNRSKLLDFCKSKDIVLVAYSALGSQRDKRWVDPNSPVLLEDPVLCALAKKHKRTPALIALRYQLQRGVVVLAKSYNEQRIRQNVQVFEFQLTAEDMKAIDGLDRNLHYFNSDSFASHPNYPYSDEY
T2 sequence (Q04828 whole entry): as the sequence (P52895 whole entry) above, with V38T, H47R, V54L, S87C, M151V, H170R, L172Q counted along it

Regarding `CC(C)=CCc1cc(/C=C/C(=O)O)ccc1OC(=O)CCc1ccccc1` [BACCHARIN], the inhibition of growth at 50 µM was found to be 43% in the test with PC-3 [1] and 35% in the test on PC-3 [2].

On to `Cc1c(Cl)cccc1Nc1ccccc1C(=O)O` [TOLFENAMIC ACID], for which the affinity in [3] corresponds to a Ki of 8 nM.

As to `O=C(O)/C=C/c1ccc(O)c(O)c1`, the inhibition in [4] came out at 36%.

As to `CC(C)=CCc1cc(/C=C/C(=O)O)cc(CC=C(C)C)c1O` [ARTEPILLIN], the Ki in test [5] and in test [6] was 680 nM each time. Besides, the IC50 in [7] was 1000 nM.

Regarding `COc1ccc2c(c1)c(CC(=O)O)c(C)n2C(=O)c1ccc(Cl)cc1` [INDOMETHACIN], the IC50 in [8] is 54000 nM; in [9], 130000 nM; in [10], 75000 nM.

Consider `O=C(/C=C/c1ccc(O)c(O)c1)OCCc1ccccc1` [CAFFEIC ACID PHENETHYL ESTER], for which the IC50 in test [8] came to 2300 nM; in test [9], 13000 nM; in test [10], 6000 nM; in [7], 1700 nM.

In the case of `O=C(O)/C=C/c1ccc(O)cc1`, the inhibition in test [4] was 22%.

On to `O=C(O)c1cc(-c2ccccc2)cc(Br)c1O`, for which the inhibition result in test [11] is “Active”.
